# In ChEMBL document CHEMBL1125540, “Antiviral and antitumor structure-activity relationship studies on tetracyclic eudistomines” (1992):
# Legend:
# Format in all cases: functional
# HeLa [1] = assay: Evaluation for antiviral activity against Coxsackie virus B4 in HeLa cell cultures (Concentration required to reduce virus-induced cytopathogenicity by 50%); settings: Homo sapiens
# Procedure, shortened: (§1)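 HeLa cultures were infected with respiratory syncytial, vesicular stomatitis, Coxsackie B4 or polio-1 virus. The antiviral end-point is 50% reduction of virus-induced cytopathogenicity. Cytotoxicity is the minimum concentration producing microscopically detectable alteration of normal cell morphology.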
# HeLa [2] = assay: Evaluation for antiviral activity against vesicular stomatitis virus in HeLa cell cultures (Concentration required to reduce virus-induced cytopathogenicity by 50%); settings: Homo sapiens; procedure, shortened: as §1
# HeLa [3] = assay: Evaluation in HeLa cell cultures for cytotoxicity that is to cause microscopically detectable alteration of normal cell morphology; settings: Homo sapiens; procedure, shortened: as §1
# MT4 = assay: Inhibitory effect on the proliferation of human T-lymphocyte (MT-4); settings: read-out: ID50 (the source's name)
# Procedure, shortened: (§2)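 Proliferation assay in murine leukemia L1210, human T-lymphoblast Molt-4F and human T-lymphocyte MT-4 cells. ID50 is the dose inhibiting tumor cell proliferation by 50%, expressed in μg/mL.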
# MOLT-4F = assay: Inhibitory effect on the proliferation of human T-lymphoblast cells (Molt-4F); settings: read-out: ID50 (the source's name); procedure, shortened: as §2
# [4] = Evaluation for antiviral activity against vesicular stomatitis virus in primary rabbit kidney cell cultures(PRK) (Concentration required to reduce virus-induced cytopathogenicity by 50%); settings: Oryctolagus cuniculus
# [5] = Evaluation in PRK cell cultures for cytotoxicity that is to cause microscopically detectable alteration of normal cell morphology; settings: Oryctolagus cuniculus
# [6] = Evaluation for antiviral activity against herpes simplex virus-1(F) in primary rabbit kidney cell cultures(PRK) (Concentration required to reduce virus-induced cytopathogenicity by 50%); settings: Oryctolagus cuniculus
# [7] = Evaluated for antiviral activity against herpes simplex virus-1(KOS) in primary rabbit kidney cell cultures(PRK) (Concentration required to reduce virus-induced cytopathogenicity by 50%); settings: Oryctolagus cuniculus
# [8] = Evaluation for antiviral activity against herpes simplex virus-1 (McIntyre) in primary rabbit kidney cell cultures(PRK) (Concentration required to reduce virus-induced cytopathogenicity by 50%); settings: Oryctolagus cuniculus
# [9] = Evaluation for antiviral activity against herpes simplex virus-1(TK-) (B2006) in primary rabbit kidney cell cultures(PRK) (Concentration required to reduce virus-induced cytopathogenicity by 50%); settings: Oryctolagus cuniculus
# [10] = Evaluation for antiviral activity against herpes simplex virus-2(196) in primary rabbit kidney cell cultures(PRK) (Concentration required to reduce virus-induced cytopathogenicity by 50%); settings: Oryctolagus cuniculus
# [11] = Evaluation for antiviral activity against herpes simplex virus-2(G) in primary rabbit kidney cell cultures(PRK) (Concentration required to reduce virus-induced cytopathogenicity by 50%); settings: Oryctolagus cuniculus
# [12] = Evaluation for antiviral activity against herpes simplex virus-2(Lyons) in primary rabbit kidney cell cultures(PRK) (Concentration required to reduce virus-induced cytopathogenicity by 50%); settings: Oryctolagus cuniculus
# Vero [13] = assay: Evaluation for antiviral activity against reo virus-1 in Vero cell cultures (Concentration required to reduce virus-induced cytopathogenicity by 50%); settings: Chlorocebus sabaeus
# Procedure, shortened: (§3)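 Vero cultures were infected with parainfluenza-3, reovirus-1, Sindbis, Coxsackie B4 or Semliki forest virus. Values are concentrations giving 50% reduction of virus-induced cytopathogenicity, or a microscopically detectable alteration of normal cell morphology for cytotoxicity. Each is the average of two separate experiments.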
# Vero [14] = assay: Evaluation in Vero cell cultures for cytotoxicity that is to cause microscopically detectable alteration of normal cell morphology; settings: Chlorocebus sabaeus; procedure, shortened: as §3
# Vero [15] = assay: Evaluation for antiviral activity against forest virus in Vero cell cultures (Concentration required to reduce virus-induced cytopathogenicity by 50%); settings: Chlorocebus sabaeus; procedure, shortened: as §3
# Vero [16] = assay: Evaluation for antiviral activity against Sindbis virus in Vero cell cultures (Concentration required to reduce virus-induced cytopathogenicity by 50%); settings: Chlorocebus sabaeus; procedure, shortened: as §3
# Vero [17] = assay: Evaluation for antiviral activity against parainfluenza-3 virus in Vero cell cultures (Concentration required to reduce virus-induced cytopathogenicity by 50%); settings: Chlorocebus sabaeus; procedure, shortened: as §3
# L1210 = assay: Inhibitory effect on the proliferation of murine leukemia cells (L1210); settings: Mus musculus, read-out: ID50 (the source's name); procedure, shortened: as §2
# Vero [18] = assay: Evaluation for antiviral activity against Coxsackie virus B4 in Vero cell cultures (Concentration required to reduce virus-induced cytopathogenicity by 50%); settings: Chlorocebus sabaeus; procedure, shortened: as §3
# [19] = Evaluation for antiviral activity against vaccinia virus in primary rabbit kidney cell cultures(PRK) (Concentration required to reduce virus-induced cytopathogenicity by 50%); settings: Oryctolagus cuniculus
# HeLa [20] = assay: Evaluation for antiviral activity against polio virus-1 in HeLa cell cultures (Concentration required to reduce virus-induced cytopathogenicity by 50%); settings: Homo sapiens; procedure, shortened: as §1
# HeLa [21] = assay: Compound was evaluated for antiviral activity against respiratory syncitial virus (long) in HeLa cell cultures (Concentration required to reduce virus-induced cytopathogenicity by 50%); settings: Homo sapiens; procedure, shortened: as §1
# MDCK = assay: Compound was evaluated in MDCK cell cultures for cytotoxicity that is to cause microscopically detectable alteration of normal cell morphology; settings: Canis lupus familiaris
# Procedure, shortened: (§4)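 Influenza A and B virus replication in MDCK cultures. Antiviral value is the concentration giving 50% reduction of virus-induced cytopathogenicity. Cytotoxicity is the concentration causing a microscopically detectable change in normal cell morphology.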
# Influenza B virus = assay: Concentration required to reduce influenza virus B (singapore) induced cytopathogenicity by 50%; procedure, shortened: as §4
# Influenza A virus = assay: Concentration required to reduce influenza virus A (ishikawa) induced cytopathogenicity by 50%; procedure, shortened: as §4
SMILES,MIC (HeLa [1]) [µg/mL],MIC (HeLa [2]) [µg/mL],MCC (HeLa [3]) [µg/mL],IC50 (MT4) [µg/mL],IC50 (MOLT-4F) [µg/mL],MIC [4] [µg/mL],MCC [5] [µg/mL],MIC [8] [µg/mL],MIC [9] [µg/mL],MIC [10] [µg/mL],MIC [11] [µg/mL],MIC [12] [µg/mL],MIC (Vero [13]) [µg/mL],MCC (Vero [14]) [µg/mL],MIC (Vero [15]) [µg/mL],MIC (Vero [16]) [µg/mL],IC50 (L1210) [µg/mL],MIC (Vero [18]) [µg/mL],MIC [19] [µg/mL],MIC (HeLa [20]) [µg/mL],further results
COc1ccc2[nH]c3c(c2c1)CCN1OCSC[C@@H](N)[C@H]31,> 1,> 1,4,1.99,0.94,> 4,> 10,> 4,> 4,> 4,> 4,> 4,> 1,> 2.5,> 1,> 1,6.54,> 1,> 4,> 1,MIC [6]: > 4 µg/mL; MIC [7]: > 4 µg/mL; MIC (Vero [17]): > 1 µg/mL; MIC (HeLa [21]): > 1.6 µg/mL
N[C@H]1CSCON2CCc3c([nH]c4ccccc34)[C@H]12,> 1,> 1,> 4,0.77,0.6,> 4,10,> 4,> 4,2,> 4,2,> 4,> 10,> 4,> 4,1.4,> 4,> 4,> 1,MCC (MDCK): 8 µg/mL; MIC [6]: 2 µg/mL; MIC [7]: > 4 µg/mL; MIC (Vero [17]): > 4 µg/mL; MIC (Influenza B virus): > 1.6 µg/mL; MIC (Influenza A virus): > 1.6 µg/mL; MIC (HeLa [21]): > 1.6 µg/mL
N[C@@H]1CSCON2CCc3c([nH]c4ccccc34)[C@@H]12,> 10,> 10,> 10,4.5,5.14,> 10,40,> 10,> 10,> 10,> 10,> 10,> 10,40,> 10,> 10,17.4,> 10,> 10,> 10,MCC (MDCK): 15 µg/mL; MIC [6]: > 10 µg/mL; MIC [7]: > 10 µg/mL; MIC (Vero [17]): > 10 µg/mL; MIC (Influenza B virus): > 8 µg/mL; MIC (Influenza A virus): > 8 µg/mL; MIC (HeLa [21]): > 8 µg/mL
COc1ccc2[nH]c3c(c2c1)CCN1OCSC[C@@H](N)[C@@H]31,0.02,0.02,0.4,0.005,0.0062,0.02,> 1,0.02,0.04,0.02,0.02,0.04,0.07,> 1,0.07,0.02,0.005,0.07,0.02,0.02,MCC (MDCK): 0.8 µg/mL; MIC [6]: 0.07 µg/mL; MIC [7]: 0.045 µg/mL; MIC (Influenza B virus): > 0.32 µg/mL; MIC (Influenza A virus): > 0.32 µg/mL; MIC (HeLa [21]): 0.15 µg/mL
N[C@@H]1CSCON2CCc3c([nH]c4ccccc34)[C@H]12,0.7,0.2,> 4,0.075,0.12,0.2,> 10,0.2,0.7,0.2,0.2,0.07,0.4,> 4,0.2,0.2,0.11,0.4,0.1,0.7,MCC (MDCK): 8 µg/mL; MIC [6]: 0.07 µg/mL; MIC [7]: 0.7 µg/mL; MIC (Vero [17]): 0.2 µg/mL; MIC (Influenza B virus): 0.8 µg/mL; MIC (Influenza A virus): 0.8 µg/mL; MIC (HeLa [21]): 0.8 µg/mL
c1ccc2c3c([nH]c2c1)C1CCSCON1CC3 (stereo unspecified),> 10,> 10,> 40,96,18.3,> 100,> 200,> 100,> 100,> 100,> 100,> 100,> 10,> 40,> 10,> 10,24.9,> 10,> 100,> 10,MCC (MDCK): 80 µg/mL; MIC (Vero [17]): > 10 µg/mL; MIC (Influenza B virus): > 40 µg/mL; MIC (Influenza A virus): > 40 µg/mL; MIC (HeLa [21]): > 8 µg/mL
